Results as given in ChEMBL document CHEMBL1833943, “Synthesis and structure-activity relationships of varied ether linker analogues of the antitubercular drug (6S)-2-nitro-6-{[4-(trifluoromethoxy)benzyl]oxy}-6,7-dihydro-5h-imidazo[2,1-b][1,3]oxazine (PA-824)” (J Med Chem, 2011).
In brackets after ≈: the same amount, converted by molar mass.

What was measured:
[1] = system: Mycobacterium tuberculosis; assay: Antituberculosis activity against Mycobacterium tuberculosis H37Rv under anaerobic conditions by fluorescence based low-oxygen-recovery assay; assay type: functional
[2] = Aqueous solubility of the compound in water at pH 7 by HPLC analysis; assay type: physicochemical
In short: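 Solubility measured in water at pH 7 and 20 °C, quantified by HPLC.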

[3] = system: Mycobacterium tuberculosis; assay: Antituberculosis activity against Mycobacterium tuberculosis H37Rv under aerobic conditions by microplate alamar blue assay; assay type: functional
[4] = Metabolic stability in human liver microsomes at 1 uM measured as compound remaining after 1 hr by LC/MS/MS analysis; assay type: ADME, Microsome; details: read-out: Stability
[5] = Metabolic stability in CD1 mouse liver microsomes at 1 uM measured as compound remaining after 1 hr by LC/MS/MS analysis; assay type: ADME, Microsome; details: read-out: Stability
[6] = system: Mycobacterium tuberculosis; assay: Antituberculosis activity against Mycobacterium tuberculosis H37Rv infected in BALB/c mouse acute infection model assessed as fold reduction in bacterial CFU in lungs at 100 mg/kg, po administered for 5 days a week for 3 weeks beginning on day 11 postinfection relative to PA-824; assay type: functional
In short: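 Mice with acute M. tb infection dosed orally at 100 mg/kg daily, 5 days each week, standard 3 week assay. Lung CFUs counted. Value is the fold CFU decrease for the compound divided by the fold CFU decrease for the internal reference standard run in the same experiment.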

[7] = Stability of the compound in antimycobacterial activity assay condition assessed as parent compound level; assay type: ADME

Compound | MIC [1] | solubility [2] | MIC [3] | remaining at 1 h, 1 µM [4] | remaining at 1 h, 1 µM [5] | fold change (FC) [6] | Stability [7]
O=[N+]([O-])c1cn2c(n1)OC[C@@H](OCCCC#Cc1ccc(C(F)(F)F)cn1)C2 | 3.5 µM (≈ 1.39 µg/mL) | 28 µg/mL (≈ 70.6 µM) | 0.19 µM (≈ 0.0753 µg/mL) |  |  |  | 
O=[N+]([O-])c1cn2c(n1)OC[C@@H](OCCCc1ccc(-c3ccc(C(F)(F)F)cc3)cc1)C2 | > 128 µM |  | 0.043 µM (≈ 0.0192 µg/mL) | 73% | 81% | 0.05 | 
O=[N+]([O-])c1cn2c(n1)OC[C@@H](OCCOc1ccc(OC(F)(F)F)cc1)C2 | 5.1 µM (≈ 1.99 µg/mL) | 50 µg/mL (≈ 128 µM) | 0.04 µM (≈ 0.0156 µg/mL) | 85% | 66% | 1.3 | 
O=[N+]([O-])c1cn2c(n1)OC[C@@H](OCCCc1ccc(OC(F)(F)F)cc1)C2 | 3.2 µM (≈ 1.24 µg/mL) | 11 µg/mL (≈ 28.4 µM) | 0.22 µM (≈ 0.0852 µg/mL) |  |  |  | 
CC(O[C@@H]1COc2nc([N+](=O)[O-])cn2C1)c1ccc(OC(F)(F)F)cc1 (mixture of isomers) | 7.7 µM |  | 0.6 µM | 73% | 75% |  | 
O=[N+]([O-])c1cn2c(n1)OC[C@@H](OCc1ccc(OCc3ccccc3)cc1)C2 | 1.3 µM (≈ 0.496 µg/mL) | 0.76 µg/mL (≈ 1.99 µM) | 0.025 µM (≈ 0.00953 µg/mL) | 59% | 44% |  | 
O=[N+]([O-])c1cn2c(n1)OC[C@@H](OCC#Cc1ccc(OCc3ccccc3)cc1)C2 | 3.5 µM (≈ 1.42 µg/mL) | 0.43 µg/mL (≈ 1.06 µM) | 0.09 µM (≈ 0.0365 µg/mL) |  |  |  | < 50%
O=[N+]([O-])c1cn2c(n1)OC[C@@H](OCCCC#Cc1ccc(C(F)(F)F)nc1)C2 | 9.2 µM (≈ 3.65 µg/mL) | 16 µg/mL (≈ 40.4 µM) | 0.12 µM (≈ 0.0476 µg/mL) |  |  |  | 
O=[N+]([O-])c1cn2c(n1)OC[C@@H](Oc1cccc(-c3ccc(OC(F)(F)F)cc3)n1)C2 | 3.3 µM (≈ 1.39 µg/mL) | 0.12 µg/mL (≈ 0.284 µM) | 0.24 µM (≈ 0.101 µg/mL) |  |  |  | 
O=[N+]([O-])c1cn2c(n1)OC[C@@H](OC/C=C/c1ccc(C(F)(F)F)cn1)C2 | 3.8 µM (≈ 1.41 µg/mL) | 29 µg/mL (≈ 78.3 µM) | 0.043 µM (≈ 0.0159 µg/mL) |  |  |  | 
O=[N+]([O-])c1cn2c(n1)OC[C@@H](Oc1cc(-c3ccc(OC(F)(F)F)cc3)ccn1)C2 | 87 µM (≈ 36.7 µg/mL) | 0.13 µg/mL (≈ 0.308 µM) | 5.1 µM (≈ 2.15 µg/mL) |  |  |  | < 50%
O=[N+]([O-])c1cn2c(n1)OC[C@@H](OCC#Cc1ccc(-c3ccc(C(F)(F)F)nc3)cc1)C2 | 1.2 µM (≈ 0.533 µg/mL) |  | 0.15 µM (≈ 0.0667 µg/mL) | 82% | 90% | 0.01 | 
O=[N+]([O-])c1cn2c(n1)OC[C@@H](OC/C=C/c1ccc(C(F)(F)F)nc1)C2 | 21 µM (≈ 7.78 µg/mL) | 45 µg/mL (≈ 122 µM) | 0.15 µM (≈ 0.0555 µg/mL) |  |  |  | 
O=[N+]([O-])c1cn2c(n1)OC[C@@H](OCCOc1ncc(-c3ccc(OC(F)(F)F)cc3)cn1)C2 | 2.1 µM (≈ 0.981 µg/mL) | 21 µg/mL (≈ 44.9 µM) | 0.13 µM (≈ 0.0608 µg/mL) |  |  |  | 
O=[N+]([O-])c1cn2c(n1)OC[C@@H](OCC#Cc1ccc(OC(F)(F)F)cc1)C2 | 3.4 µM (≈ 1.3 µg/mL) | 0.77 µg/mL (≈ 2.01 µM) | 0.12 µM (≈ 0.046 µg/mL) |  |  |  | < 50%
O=[N+]([O-])c1cn2c(n1)OC[C@@H](OCCCc1ccc(C(F)(F)F)nc1)C2 | 12 µM (≈ 4.47 µg/mL) | 168 µg/mL (≈ 451 µM) | 0.51 µM (≈ 0.19 µg/mL) |  |  |  | 
O=[N+]([O-])c1cn2c(n1)OC[C@@H](OCCOc1ccc(-c3ccc(OC(F)(F)F)cc3)cc1)C2 | 1.6 µM (≈ 0.745 µg/mL) | 0.68 µg/mL (≈ 1.46 µM) | 0.055 µM (≈ 0.0256 µg/mL) | 90% | 70% | 1.4 | 
O=[N+]([O-])c1cn2c(n1)OC[C@@H](Oc1ccc(-c3ccc(OC(F)(F)F)cc3)nc1)C2 | 1.5 µM (≈ 0.633 µg/mL) | 0.27 µg/mL (≈ 0.639 µM) | 0.14 µM (≈ 0.0591 µg/mL) |  |  |  | 
O=[N+]([O-])c1cn2c(n1)OC[C@@H](OCC#Cc1ccc(C(F)(F)F)cn1)C2 | 3.3 µM (≈ 1.22 µg/mL) | 8.4 µg/mL (≈ 22.8 µM) | 0.12 µM (≈ 0.0442 µg/mL) |  |  |  | 
O=[N+]([O-])c1cn2c(n1)OC[C@@H](OC/C=C/c1ccc(-c3ccc(OC(F)(F)F)cc3)cc1)C2 | > 128 µM | 0.5 µg/mL (≈ 1.08 µM) |  | 100% | 95% | 2 | 

Compound | MIC [1] | solubility [2] | MIC [3] | remaining at 1 h, 1 µM [4] | remaining at 1 h, 1 µM [5] | fold change (FC) [6] | Stability [7]
O=[N+]([O-])c1cn2c(n1)OC[C@@H](OCC#Cc1ccc(-c3ccc(OC(F)(F)F)cc3)cn1)C2 | 0.35 µM (≈ 0.161 µg/mL) | 0.05 µg/mL (≈ 0.109 µM) | 0.025 µM (≈ 0.0115 µg/mL) | 89% | 86% | 0.91 | 
O=[N+]([O-])c1cn2c(n1)OC[C@@H](OCCOc1ccc(C(F)(F)F)nc1)C2 | 59 µM (≈ 22.1 µg/mL) | 58 µg/mL (≈ 155 µM) | 0.79 µM (≈ 0.296 µg/mL) |  |  |  | 
O=[N+]([O-])c1cn2c(n1)OC[C@@H](OCCOc1ccc(OCc3ccccc3)cc1)C2 | 5.5 µM (≈ 2.26 µg/mL) | 1.7 µg/mL (≈ 4.13 µM) | 0.085 µM (≈ 0.035 µg/mL) |  |  |  | 
O=[N+]([O-])c1cn2c(n1)OC[C@@H](OCC#Cc1ccc(C(F)(F)F)nc1)C2 | 8.9 µM (≈ 3.28 µg/mL) | 11 µg/mL (≈ 29.9 µM) | 0.18 µM (≈ 0.0663 µg/mL) |  |  |  | 
O=[N+]([O-])c1cn2c(n1)OC[C@@H](OCc1ccc(C(F)(F)F)cn1)C2 | 22 µM (≈ 7.57 µg/mL) | 188 µg/mL (≈ 546 µM) | 1.5 µM (≈ 0.516 µg/mL) |  |  |  | 
O=[N+]([O-])c1cn2c(n1)OC[C@@H](Oc1ccnc(-c3ccc(OC(F)(F)F)cc3)c1)C2 | 2.6 µM (≈ 1.1 µg/mL) | 0.53 µg/mL (≈ 1.25 µM) | 0.3 µM (≈ 0.127 µg/mL) |  |  |  | 
O=[N+]([O-])c1cn2c(n1)OC[C@@H](Oc1ncc(-c3ccc(OC(F)(F)F)cc3)cn1)C2 | 5.2 µM (≈ 2.2 µg/mL) | 1.7 µg/mL (≈ 4.02 µM) | 0.22 µM (≈ 0.0931 µg/mL) | 88% | 95% |  | 
O=[N+]([O-])c1cn2c(n1)OC[C@@H](Oc1ccc(-c3ccc(OC(F)(F)F)cc3)cn1)C2 | 12 µM (≈ 5.07 µg/mL) | 0.24 µg/mL (≈ 0.568 µM) | 0.39 µM (≈ 0.165 µg/mL) | 96% | 93% | 0.17 | 
O=[N+]([O-])c1cn2c(n1)OC[C@@H](OC/C=C/c1ccc(OC(F)(F)F)cc1)C2 | 4.3 µM (≈ 1.66 µg/mL) | 1.5 µg/mL (≈ 3.89 µM) | 0.05 µM (≈ 0.0193 µg/mL) | 99% | 71% |  | 
O=[N+]([O-])c1cn2c(n1)OC[C@@H](OCCCC#Cc1ccc(-c3ccc(OC(F)(F)F)cc3)cc1)C2 | > 128 µM |  | 0.055 µM (≈ 0.0268 µg/mL) |  |  |  | Unstable
O=[N+]([O-])c1cn2c(n1)OC[C@@H](OCCCc1ccc(OCc3ccccc3)cc1)C2 | 3.7 µM (≈ 1.51 µg/mL) | 3.8 µg/mL (≈ 9.28 µM) | 0.5 µM (≈ 0.205 µg/mL) |  |  |  | 
O=[N+]([O-])c1cn2c(n1)OC[C@@H](OC/C=C/c1ccc(OCc3ccccc3)cc1)C2 | 1.3 µM (≈ 0.53 µg/mL) | 0.06 µg/mL (≈ 0.147 µM) | 0.16 µM (≈ 0.0652 µg/mL) |  |  |  | < 50%
O=[N+]([O-])c1cn2c(n1)OC[C@@H](Oc1cc(-c3ccc(OC(F)(F)F)cc3)ncn1)C2 |  | 0.88 µg/mL (≈ 2.08 µM) | 2.1 µM (≈ 0.889 µg/mL) |  |  |  | < 50%
O=[N+]([O-])c1cn2c(n1)OC[C@@H](OCCOc1ccc(C(F)(F)F)cn1)C2 | 26 µM (≈ 9.73 µg/mL) | 42 µg/mL (≈ 112 µM) | 0.38 µM (≈ 0.142 µg/mL) |  |  |  | 
O=[N+]([O-])c1cn2c(n1)OC[C@@H](OCc1ccc(C(F)(F)F)nc1)C2 | 50 µM (≈ 17.2 µg/mL) | 68 µg/mL (≈ 198 µM) | 3 µM (≈ 1.03 µg/mL) |  |  |  | 
O=[N+]([O-])c1cn2c(n1)OC[C@@H](OCC#Cc1ccc(-c3ccc(C(F)(F)F)cc3)nc1)C2 | 0.58 µM (≈ 0.258 µg/mL) |  | 0.07 µM (≈ 0.0311 µg/mL) |  |  |  | 
O=[N+]([O-])c1cn2c(n1)OC[C@@H](Oc1cccc(-c3ccc(C(F)(F)F)nc3)n1)C2 | > 128 µM |  | 5.7 µM (≈ 2.32 µg/mL) |  |  |  | 
O=[N+]([O-])c1cn2c(n1)OC[C@@H](OCC#Cc1ccc(-c3ccc(OC(F)F)cc3)nc1)C2 | 0.61 µM (≈ 0.27 µg/mL) |  | 0.08 µM (≈ 0.0354 µg/mL) |  |  |  | 
O=[N+]([O-])c1cn2c(n1)OC[C@@H](Oc1cc(-c3ccc(C(F)(F)F)nc3)ccn1)C2 | 27 µM (≈ 11 µg/mL) |  | 3 µM (≈ 1.22 µg/mL) |  |  |  | 
O=[N+]([O-])c1cn2c(n1)OC[C@@H](OCCOc1ccc(-c3ccc(OC(F)(F)F)cc3)cn1)C2 | 2.5 µM (≈ 1.17 µg/mL) | 0.79 µg/mL (≈ 1.69 µM) | 0.04 µM (≈ 0.0187 µg/mL) |  |  |  | < 50%
